This is a sample that favours compounds with a hit; in the whole collection about 2.1% have one here.
FXIa inh 1536 – blocks human coagulation factor XIa protease activity; inhibition, % at 5 µM; AID 798; purified FXIa, Boc-Glu-Ala-Arg-AMC fluorogenic substrate; 220,000 compounds, 0.14% hits;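 active = inhibition of at least 40%; inactive = inhibition below 40%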;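 also: fluorescence of freed AMC excited at 355 nm; 0% = enzyme without compound and 100% = no enzyme blank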
Target sequence (P03951 19-387 limits assumed): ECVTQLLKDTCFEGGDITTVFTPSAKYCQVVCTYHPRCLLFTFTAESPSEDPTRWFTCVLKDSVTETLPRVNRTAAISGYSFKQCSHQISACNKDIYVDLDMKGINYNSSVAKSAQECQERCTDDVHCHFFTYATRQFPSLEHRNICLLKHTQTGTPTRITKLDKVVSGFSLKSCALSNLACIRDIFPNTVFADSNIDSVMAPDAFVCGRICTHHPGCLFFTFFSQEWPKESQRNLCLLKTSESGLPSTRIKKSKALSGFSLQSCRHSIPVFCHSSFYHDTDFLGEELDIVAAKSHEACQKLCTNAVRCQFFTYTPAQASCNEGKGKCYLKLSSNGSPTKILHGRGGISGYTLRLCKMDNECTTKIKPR
Target sequence (P03951 388-625 limits assumed): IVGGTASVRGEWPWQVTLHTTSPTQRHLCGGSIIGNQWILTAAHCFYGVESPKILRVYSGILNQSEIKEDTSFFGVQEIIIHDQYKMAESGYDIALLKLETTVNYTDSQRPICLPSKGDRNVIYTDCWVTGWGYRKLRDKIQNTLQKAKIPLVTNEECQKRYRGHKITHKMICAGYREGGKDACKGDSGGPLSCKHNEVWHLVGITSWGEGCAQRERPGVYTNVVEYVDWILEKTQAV
KLK5 inh – inhibitors of human kallikrein 5. Q9Y337. recombinant hK5, fluorogenic AMC substrate cleavage. inhibition, % at 5 µM. 210,000 compounds, 0.59% hits;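 active = inhibition of 40% or more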;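 also: 0% = enzyme controls without compound and 100% = no-enzyme blanks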
EP2 modulator – modulates human prostaglandin E2 receptor EP2 signaling | induction, % at 25 µM | AID 940 | 260,000 compounds, 0.83% hits | P43116 | EP2-expressing cells, cAMP HTRF FRET, PGE2 co-stimulation;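 active = compounds whose cAMP rise, as percent of the full-agonist control response, exceeds 60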;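 also: rat C6 glioma line stably carrying human EP2 under a CMV promoter; the protocol text gives 20 µM as final concentration; 100% = response of wells given 1 µM PGE2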
FXIIa inh 1536 – inhibitors of human coagulation factor XIIa. purified FXIIa, Boc-QGR-AMC fluorogenic substrate, 2 h. inhibition, % at 5 µM. P00748. 220,000 compounds, 0.3% hits; in the data active = inhibition above about 40%;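 also: 0% = enzyme with no compound and 100% = blank without enzyme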
Thrombin inh – thrombin (human) inhibition | P00734 | alpha-thrombin, Boc-VPR-AMC fluorogenic substrate cleavage | inhibition, % at 5 µM | 220,000 compounds, 0.26% hits;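 active = inhibition at or above 40%; inactive = inhibition below 40%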;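 also: 0% = enzyme with no compound and 100% = wells without enzyme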
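System: human alpha-thrombin protein; Compound dosing: one concentration per compound, 5 µM, with 0.2% DMSO; Timing: reaction at room temperature; Technique: AMC fluorescence, 355/460 nm; Controls: enzyme without compound as high, wells lacking enzyme as low.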
PGE2 EP2 inh – blocks the human prostaglandin E2 receptor EP2; C6 glioma cells expressing human EP2, cAMP TR-FRET; cells stimulated with saturating PGE2; AID 1422; 260,000 compounds, 0.52% hits; inhibition, % at 25 µM; P43116;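 active = percent inhibition above 40 after rounding to a whole number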;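 also: rat C6 glioma host cells with rolipram phosphodiesterase inhibitor present; the protocol text gives 20 µM as final concentration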
EP2 cAMP induct – human EP2 receptor cAMP induction, negative in counter-screens; calls only at 20 µM (by protocol); AID 1080; shares compounds with EP2 modulator; C6 glioma EP2 cells, cAMP HTRF induction; plus low (about EC15) PGE2 agonist; 1,300 compounds, 47% hits;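 active = cAMP induction above 50% in the main assay while under 30% in all four parallel counter assays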;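 also: rat C6 glioma cells stably expressing human EP2 receptor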
An asterisk follows results filed as active; i = inactive; nt = no result shown; + = active, no number; ! = not confirmed by another sample.

SMILES	FXIa inh 1536	KLK5 inh	EP2 modulator	FXIIa inh 1536	Thrombin inh	PGE2 EP2 inh	EP2 cAMP induct
COc1ccc(C(=O)Nc2ccccc2)cc1S(=O)(=O)NCc1cccs1	nt	nt	-85.3	nt	nt	10.2	nt
CCOC(=O)c1sc(NC(=O)C(CC)OC(=O)C(CC(C)C)NC(=O)c2ccccc2)nc1C (stereo not given)	6.1	-6.0	67.4*	17.7	2.5	18.5	i
O=C(CNCC1CCCCC1)Nc1ccccc1N1CCCCC1	-1.0	-3.1	65.7*	8.8	-0.4	5.4	+
Cc1cc(C(=O)Nc2cccc(/C=C/C(=O)O)c2)c(C)o1	-4.9	-2.1	99.0*	5.9	-2.7	2.8	+
COc1cccc(C2(O)CCN(CCNC(=O)C3CCCCC3)CC2)c1	nt	nt	-26.6	nt	nt	6.9	nt
CCOC(=O)C1=C(C)NC(C)=C(C(=O)OC)C1c1cccc(Cl)c1Cl (stereo not given)	17.6	-11.3	64.6*!	5.4	-0.4	9.1	i
C=CCn1c(SCC(=O)Nc2cccc(OC)c2)nc2sc(C)cc2c1=O	nt	nt	-99.6	nt	nt	9.5	nt
CC(C)Oc1ccc(CN2CCC(=O)NC2=S)cc1	nt	nt	0.6	nt	nt	12.4	nt
Cc1cc2ccccn2c1C(=O)c1ccncc1	-0.5	-1.5	10.6	11.4	-2.1	18.1	nt
Cc1nn(Cc2c(Cl)cccc2Cl)c(C)c1C(=O)NCc1ccc(C)n1C	0.7	-23.0	74.7*	5.9	7.7	4.0	i
Cc1cc(C)c2[nH]c(=O)c(CN(CC3CCCO3)C(=S)NCCCN(C)C)cc2c1 (stereo not given)	nt	nt	-39.9	nt	nt	5.5	nt
CC1Oc2ccc(S(=O)(=O)N3CCCC(CN4CCCC4=O)C3)cc2NC1=O (stereo not given)	nt	nt	-11.5	nt	nt	7.0	nt
COC(=O)c1ccccc1NC(=O)CN1CCC(C)CC1	1.1	-3.7	47.8	3.0	-7.3	6.3	nt
Cn1c(=O)[nH]c(=O)c2c1nc(N1CCCC1)n2CC(=O)c1ccccc1	nt	nt	13.6	nt	nt	11.7	nt
CCn1c(=O)oc2cc(S(=O)(=O)NCCc3c(C)noc3C)c(Cl)cc21	nt	nt	-58.8	nt	nt	1.8	nt
CCOC(=O)C1=C(CC)OC(N)=C(C#N)C1c1ccsc1 (stereo not given)	-2.1	-11.7	56.8	6.3	-4.5	6.4	i
COc1cccc(C(=O)OCCCNC(=O)c2cc3ccccc3oc2=O)c1	nt	nt	-65.7	nt	nt	11.6	nt
CCCCc1nc2sc3c(SCCN(C)C)ncnc3c2c2c1CCC2	-21.2	20.4	0.4	1.4	-8.8	17.7	nt
O=C(NCc1ccco1)C(c1cccs1)N(C(=O)Cc1cccs1)c1ccccc1 (stereo not given)	-4.1	4.0	83.4*	6.8	-3.9	9.2	i
Cc1nc(SCC(=O)c2ccccc2)c2c(C)c(C)sc2n1	nt	nt	4.1	nt	nt	17.7	nt
CCC(CN1CCOCC1)NC(=O)Cc1coc2c(C)c(C)ccc12 (stereo not given)	nt	nt	-28.8	nt	nt	4.0	nt
NC(=O)CSc1nc(-c2ccccc2)c(-c2ccccc2)o1	-4.1	-12.4	67.1*	5.7	-1.2	2.8	+
COCCn1c(SCC(=O)NCCc2ccccc2)nnc1-c1ccco1	-0.4	-16.7	66.6*	15.4	-9.6	4.8	i
c1ccc(-c2ccccc2-c2nc(-c3cccnc3)no2)cc1	-0.9	-6.9	72.3*	-2.0	1.2	9.4	+
CCOc1ccc(OCC)c(NC(=O)CN2CCN(c3cccc(C)c3)CC2)c1	0.2	14.9	73.4*	8.3	-4.7	nt	+
SMILES	FXIa inh 1536	KLK5 inh	EP2 modulator	FXIIa inh 1536	Thrombin inh	PGE2 EP2 inh	EP2 cAMP induct
COC(=O)c1ccc(NC(=O)CSC2=NCCN2)cc1	-1.3	-22.6	18.5	4.6	-14.3	5.5	nt
Cc1cccc(-c2nc(=S)c3c(n2Cc2ccco2)CCCC3)c1	-0.1	1.8	65.8*	19.3	-0.1	6.8	i
CSc1ccccc1NC(=O)COc1ccc(Cl)cc1C	-2.7	-4.5	66.5*	3.9	-5.3	12.2	+
Cc1cc2ccccc2nc1SCC(=O)NC1CCCCC1	-0.1	-3.8	70.3*	10.2	4.9	8.2	i
C(=N\N1CCN(C2c3ccccc3-c3ccccc32)CC1)/c1cccnc1	18.0	-21.5	73.7*	25.3	-5.3	15.4	i
O=C(CSc1nc2ccccc2c(=O)[nH]1)c1ccccc1	9.5	-7.0	4.8	15.5	4.7	6.4	nt
Cc1ccc2c(c1)nnn2C1CCN(S(=O)(=O)c2ccc(Cl)cc2)CC1	nt	nt	-31.3	nt	nt	14.4	nt
CCCCn1c(-c2nonc2N)nc2ccccc21	-10.9	-4.0	53.6	3.7	-1.0	6.7	nt
Cc1ccc(C(=O)CSc2nnc(CCc3nc4ccccc4[nH]3)n2C)c(C)c1	nt	nt	-46.0	nt	nt	7.5	nt
CCOc1ccc2[nH]c(=O)c(CN(C(=O)Nc3cccc(Cl)c3)C3CC3)cc2c1	nt	nt	-34.6	nt	nt	15.3	nt
CCOC(=O)c1c(C=O)c(C)n(Cc2ccc(C)cc2)c1C	3.6	-6.5	85.8*	5.9	1.1	7.8	i
Cc1cc(C)cc(NC(=O)CSc2nnc(-c3cccnc3)n2C)c1	nt	nt	5.8	nt	nt	13.1	nt
CCCc1cc(=O)[nH]c(SCC(=O)N2CCC(C(=O)OCC)CC2)n1	2.8	-10.3	68.3*	7.0	-13.0	13.3	i
N#CCCN1CCN(C(=S)c2ccc(-c3ccc(Br)cc3)o2)CC1	nt	nt	-122.1	nt	nt	12.3	nt
CCN(CC)C(=O)Cn1nc2c(C)cc3ccccc3n2c1=O	nt	nt	-15.5	nt	nt	8.2	nt
CC1=NN(c2nc(-c3ccc(C)cc3)cs2)C(=O)C1N=Nc1ccc2ccccc2c1 (stereo not given)	7.9	-38.9	6.8	9.8	-5.4	10.6	nt
CCOc1ccc(C2=Nn3c(nnc3-c3ccccc3OC)SC2)cc1	5.2	18.4	74.1*	18.3	5.9	6.5	+
O=C(CCN1CCCCC1c1cccnc1)NCc1ccccc1 (stereo not given)	1.8	-18.2	11.3	2.7	21.5	7.7	nt
COc1ccc(-c2cc(C(F)(F)F)n3nc(C(=O)N4CCOCC4)nc3n2)cc1	0.6	-3.4	22.7	8.9	-5.7	8.2	nt
CC1Cc2ccccc2N1C(=O)CSc1nnc(Cc2ccccc2)n1CCc1ccccc1 (stereo not given)	-1.1	-17.2	65.9*	3.8	-2.6	nt	i
CCOC(=O)CCCCCCCCCCCCC1C=CCC1 (stereo not given)	nt	nt	53.6	nt	nt	9.7	+
CCCCOc1ccccc1NC(=O)c1scc2c1OCCO2	2.8	0.0	87.2*	3.7	1.3	4.6	+
Cc1ccc(C)c2[nH]c(=O)c(CN(Cc3cccnc3)C(=S)NCC3CCCO3)cc12 (stereo not given)	nt	nt	1.3	nt	nt	15.3	nt
Cc1ccc(Cn2ccc(=O)c(OCc3c(Cl)cccc3Cl)c2C)cc1	4.7	0.0	66.6*	18.7	1.2	8.3	+

Screens from PubChem.
